The target in test [1] is T1, Retinoic acid receptor RXR-alpha (Homo sapiens) (UniProt P19793).
T1 sequence (whole entry): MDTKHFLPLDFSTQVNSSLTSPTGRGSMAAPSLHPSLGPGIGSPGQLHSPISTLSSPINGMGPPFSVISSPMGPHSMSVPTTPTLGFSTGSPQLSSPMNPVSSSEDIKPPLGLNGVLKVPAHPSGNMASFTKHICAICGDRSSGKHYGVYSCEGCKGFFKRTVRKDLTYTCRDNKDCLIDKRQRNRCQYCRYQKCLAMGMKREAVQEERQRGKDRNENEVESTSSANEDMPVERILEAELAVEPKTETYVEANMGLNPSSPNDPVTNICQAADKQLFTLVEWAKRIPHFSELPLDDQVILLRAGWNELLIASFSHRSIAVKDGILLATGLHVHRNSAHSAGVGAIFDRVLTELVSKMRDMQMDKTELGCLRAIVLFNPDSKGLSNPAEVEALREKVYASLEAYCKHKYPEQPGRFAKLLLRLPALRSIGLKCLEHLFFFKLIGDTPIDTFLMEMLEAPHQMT
Kind of test: Agonist activity at recombinant RXRalphaLBD expressed in HEK293T cells co-expressing GAL4 DBD at 20 uM by transactivation assay. It counts as functional, cell-based. The conditions noted are these: HEK-293T. The gist of the method:
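One-hybrid assay in HEK293T cells cotransfected with a Gal4 DBD–NR-LBD fusion (RXRα, LXRα, GR, PR, PPARδ or PPARγ) plus UAS-TK-Luc reporter. Compound was 20 μM, given alone or with agonist: 9cRA 0.1 μM (RXRα), TO901317 0.5 μM (LXRα), dexamethasone 50 nM (GR), progesterone 100 nM (PR), GW1516 10 μM (PPARδ), rosiglitazone 10 μM (PPARγ). Luciferase read-out; three independent experiments.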

The nature of test [2]: Agonist activity at GST tagged human recombinant FXRalphaLBD expressed in Escherichia coli BL21 cells assessed as SRC-1 co-activator association at 40 uM after 30 mins by HTRF assay. In kind it is functional. The method, boiled down:
(§1)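 HTRF coactivator recruitment: 10 nM GST-human FXRαLBD (residues 238–473, E. coli BL21(DE3)), 0.83 nM anti-GST-Eu cryptate, 100 nM biotin-SRC1 peptide, 41.75 nM SA/XL665. Buffer was 50 mM Hepes pH 7.0, 125 mM KF, 0.125% CHAPS, 0.05% dry milk. Compound alone or with CDCA, 30 min at room temperature. Signal was 1000×(668/620 nm). Primary screen at 40 μM; IC50 as mean ± SE, three experiments.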
(In general: In TR-FRET formats the signal depends on donor and acceptor labels being close together.)

Test [3] has as its system Mus musculus. Kind of test: Reduction of hepatic cholesterol level in cholesterol-fed C57BL/6 mouse at 100 mg/kg, po after 10 days. In kind it is functional. On the set-up: scale not given: the % may be the effect or the level left. The method, boiled down:
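Male C57BL/6 mice, 8–12 weeks old, were randomized into five groups of nine. Control mice had ground chow; the other groups had chow with 2% cholesterol. Compound (50 or 100 mg/kg) or reference (100 mg/kg) was suspended in 0.5% CMC-Na and given by oral gavage; control and vehicle mice got 0.5% CMC-Na. Serum and hepatic triglyceride and total cholesterol were measured.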

Test [4] concerns BL21. Kind of test: (§2) Antagonist activity at GST-tagged human recombinant FXRalphaLBD expressed in Escherichia coli BL21 cells assessed as inhibition of CDCA-induced SRC-1 co-activator association by HTRF assay. In kind it is functional. The method, boiled down: as §1
Test [5] is described as follows: as §2. In kind it is functional. The gist of the method: as §1
Test [6] has as its target T2, Bile acid receptor (Homo sapiens) (UniProt Q96RI1).
T2 sequence (whole entry): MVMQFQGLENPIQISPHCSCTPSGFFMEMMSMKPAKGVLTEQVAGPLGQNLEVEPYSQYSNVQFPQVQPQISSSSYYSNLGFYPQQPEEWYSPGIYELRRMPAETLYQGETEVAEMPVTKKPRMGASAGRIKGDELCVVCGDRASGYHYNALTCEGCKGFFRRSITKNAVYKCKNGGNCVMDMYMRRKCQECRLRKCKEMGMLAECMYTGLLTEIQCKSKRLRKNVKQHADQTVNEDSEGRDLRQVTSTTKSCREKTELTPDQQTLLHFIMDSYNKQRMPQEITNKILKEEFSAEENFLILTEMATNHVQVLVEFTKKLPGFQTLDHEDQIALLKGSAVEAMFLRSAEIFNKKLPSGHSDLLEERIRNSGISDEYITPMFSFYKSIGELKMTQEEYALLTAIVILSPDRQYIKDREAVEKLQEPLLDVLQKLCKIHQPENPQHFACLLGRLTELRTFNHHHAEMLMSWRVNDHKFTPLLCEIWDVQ
Kind of test: Antagonist activity at human FXR in human HepG2 cells assessed as inhibition of CDCA induced BSEP gene expression at 5 to 40 uM after 24 hrs by RT-PCR analysis. It counts as functional, cell-based. The method, boiled down: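 HepG2 cells in 6-well plates were treated with varied concentrations of compound, with or without 100 μM CDCA, for 24 h. Total RNA was taken with TRIzol and cDNA made by reverse transcription. Cyp7A1, SHP, BSEP and SREBP1c mRNA were measured by quantitative RT-PCR and normalized to β-actin. Three independent experiments.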

Active and inactive are the calls of the source. The rule behind the calls is not given here. Where only a bound is given, the exact number is not on record here.

Regarding `COc1cc(/C=C2\C(=O)N(c3cccc([N+](=O)[O-])c3)N=C2c2ccccc2)ccc1O`, the outcome in test [1] was inactive. Also, the Activity is reported as less than 5% in test [2] and 47.5% in test [3]. For the same compound, the inhibition result in test [4] was “Dose-dependent effect”. The IC50 (usually the midpoint of a concentration-inhibition curve) in test [5] is 8.96 µM. For the same compound, the inhibition result in test [6] is “Active”.
